# “Also recorded” adds a separate entry of the source.
# How the values were obtained:
# Adrenergic α1B = Adrenergic α1B (Rattus norvegicus, UniProt P15823); test: Lead Profiling Screen radioligand binding
# Interleukin IL-1 = Interleukin IL-1 (Mus musculus, UniProt P13504); test: Lead Profiling Screen radioligand binding
# Adenosine A2A = Adenosine A2A (Homo sapiens, UniProt P29274); test: Lead Profiling Screen radioligand binding
# [1] = system: nontransfected HEK 293 cells; test: [3H]choline accumulation in nontransfected HEK 293 cells; type: cell-based, human; conditions: 5 μM ML352; data not shown
# Adrenergic β2 = Adrenergic β2 (Homo sapiens, UniProt P07550); test: Lead Profiling Screen radioligand binding
# [2] = brain tissue distribution in Sprague-Dawley rats; type: in vivo; conditions: male, rat, brain/plasma, iv, 1 mg/kg
# Neuropeptide Y Y2 = Neuropeptide Y Y2 (Homo sapiens, UniProt P49146); test: Lead Profiling Screen radioligand binding
# PBS solubility = type: physicochemical; conditions: aqueous buffer
# GABAA, Muscimol, Central = test: Lead Profiling Screen radioligand binding; conditions: 10 μM ML352
# Prostanoid EP4 = Prostanoid EP4 (Homo sapiens, UniProt P35408); test: Lead Profiling Screen radioligand binding
# Calcium Channel N-Type = Calcium Channel N-Type (Rattus norvegicus, UniProt Q02294); test: Lead Profiling Screen radioligand binding
# P450 2C9 = P450 2C9 (Homo sapiens, UniProt P11712)
# [3] = target: norepinephrine transporter (NET) (Homo sapiens, UniProt P23975); test: [3H]NE uptake in HEK293 hNET cells; type: cell-based; conditions: transfected HEK 293 cells
# Muscarinic M2 = Muscarinic M2 (Homo sapiens, UniProt P08172); test: Lead Profiling Screen radioligand binding
# Glutamate, NMDA, Glycine = test: Lead Profiling Screen radioligand binding; conditions: 10 μM ML352
# hCHT = target: T1, hCHT (Homo sapiens, UniProt Q9GZV3); test: [3H]HC-3 binding to membranes from HEK hCHT cells; conditions: for [3H]HC-3 binding Bmax: relative to control
# T1 sequence (Q9GZV3 1-580): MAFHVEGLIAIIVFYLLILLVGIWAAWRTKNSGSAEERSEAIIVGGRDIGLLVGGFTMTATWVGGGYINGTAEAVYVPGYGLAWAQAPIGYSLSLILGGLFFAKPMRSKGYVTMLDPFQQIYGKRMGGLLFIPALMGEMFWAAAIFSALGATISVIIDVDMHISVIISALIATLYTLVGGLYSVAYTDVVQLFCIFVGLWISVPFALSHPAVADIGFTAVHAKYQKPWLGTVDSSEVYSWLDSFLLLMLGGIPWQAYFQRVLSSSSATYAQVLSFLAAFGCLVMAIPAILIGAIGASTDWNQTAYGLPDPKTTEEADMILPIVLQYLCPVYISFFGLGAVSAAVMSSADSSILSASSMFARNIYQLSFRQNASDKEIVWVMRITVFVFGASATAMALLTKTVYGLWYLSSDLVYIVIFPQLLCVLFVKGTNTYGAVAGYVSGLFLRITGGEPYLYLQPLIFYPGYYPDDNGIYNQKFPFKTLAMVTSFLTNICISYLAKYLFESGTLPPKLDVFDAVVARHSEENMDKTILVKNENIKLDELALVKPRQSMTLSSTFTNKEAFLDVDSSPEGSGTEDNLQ
# DAT = DAT (Mus musculus, UniProt Q61327); test: dopamine uptake in mouse forebrain synaptosomes; type: biochemical; conditions: 5 μM ML352
# How it was run: (§1)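 Crude P2 synaptosomes from forebrains of male C57BL/6J mice (8–10 weeks), taken after decapitation under urethane. Incubated 10 min at 37 °C in Krebs bicarbonate buffer with 100 nM [3H]dopamine or [3H]serotonin ± test compound. Stopped on ice, rapidly filtered, counted by scintillation. Specific uptake defined with cocaine 1 μM (DAT) or citalopram 1 μM (SERT). Protein by BCA; n = 3.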
# Dopamine D1 = Dopamine D1 (Homo sapiens, UniProt P21728); test: Lead Profiling Screen radioligand binding
# Sigma σ1 = Sigma σ1 (Homo sapiens, UniProt Q99720); test: Lead Profiling Screen radioligand binding
# P450 1A2 = P450 1A2 (Homo sapiens, UniProt P05177); test: cytochrome P450 inhibition; type: in vitro ADME
# AChE = AChE (Mus musculus, UniProt P21836); test: AChE activity in mouse forebrain extracts; type: biochemical; conditions: concentrations well above the CHT Ki
# [4] = intrinsic clearance in hepatic microsomes; type: in vitro ADME; conditions: rat; predicted hepatic clearance from microsomal CLint
# SERT = SERT (Mus musculus, UniProt Q60857); test: serotonin uptake in mouse forebrain synaptosomes; type: biochemical; conditions: 5 μM ML352
# How it was run: as §1
# hERG potassium channel = hERG potassium channel (Homo sapiens, UniProt Q12809); test: Lead Profiling Screen radioligand binding
# Adenosine A1 = Adenosine A1 (Homo sapiens, UniProt P30542); test: Lead Profiling Screen radioligand binding
# hCHT LV-AA = hCHT LV-AA (Homo sapiens, UniProt Q9GZV3, L531A/V532A); test: [3H]choline uptake in HEK 293 cells transfected with hCHT LV-AA; type: cell-based; conditions: ML352 at 200 or 800 nM in saturation choline transport assays
# [5] = target: Epidermal Growth Factor (EGF) (Homo sapiens, UniProt P00533); test: Lead Profiling Screen radioligand binding
# Adrenergic α1D = Adrenergic α1D (Homo sapiens, UniProt P25100); test: Lead Profiling Screen radioligand binding
# [6] = target: serotonin transporter (SERT) (Homo sapiens, UniProt P31645); test: [3H]5-HT uptake in HEK293 hSERT cells; type: cell-based; conditions: transfected HEK 293 cells
# Sodium Channel, Site 2 = test: Lead Profiling Screen radioligand binding; conditions: 10 μM ML352
# Phorbol Ester = test: Lead Profiling Screen radioligand binding; conditions: 10 μM ML352
# [7] = intrinsic clearance in hepatic microsomes; type: in vitro ADME; conditions: human; predicted hepatic clearance from microsomal CLint
# Glutamate, NMDA, Agonism = test: Lead Profiling Screen radioligand binding; conditions: 10 μM ML352
# Glucocorticoid = Glucocorticoid (Homo sapiens, UniProt P04150); test: Lead Profiling Screen radioligand binding
# Sequence of AChE (P21836 32-614): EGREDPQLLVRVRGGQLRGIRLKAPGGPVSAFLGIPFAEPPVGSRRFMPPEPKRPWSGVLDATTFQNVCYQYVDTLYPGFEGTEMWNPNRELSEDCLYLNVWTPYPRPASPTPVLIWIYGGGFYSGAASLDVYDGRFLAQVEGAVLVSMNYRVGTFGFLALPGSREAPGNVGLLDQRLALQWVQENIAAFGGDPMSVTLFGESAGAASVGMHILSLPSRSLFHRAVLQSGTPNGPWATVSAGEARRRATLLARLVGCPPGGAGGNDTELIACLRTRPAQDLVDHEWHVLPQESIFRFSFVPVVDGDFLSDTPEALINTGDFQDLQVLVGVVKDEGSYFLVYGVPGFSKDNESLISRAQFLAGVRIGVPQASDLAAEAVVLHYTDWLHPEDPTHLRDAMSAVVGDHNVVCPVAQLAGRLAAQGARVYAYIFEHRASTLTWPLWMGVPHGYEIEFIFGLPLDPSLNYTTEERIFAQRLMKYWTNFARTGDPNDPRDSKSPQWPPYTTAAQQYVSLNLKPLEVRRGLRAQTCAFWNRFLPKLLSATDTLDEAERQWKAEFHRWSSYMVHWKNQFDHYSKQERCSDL
# Sequence of Adrenergic α1B (P15823 whole entry): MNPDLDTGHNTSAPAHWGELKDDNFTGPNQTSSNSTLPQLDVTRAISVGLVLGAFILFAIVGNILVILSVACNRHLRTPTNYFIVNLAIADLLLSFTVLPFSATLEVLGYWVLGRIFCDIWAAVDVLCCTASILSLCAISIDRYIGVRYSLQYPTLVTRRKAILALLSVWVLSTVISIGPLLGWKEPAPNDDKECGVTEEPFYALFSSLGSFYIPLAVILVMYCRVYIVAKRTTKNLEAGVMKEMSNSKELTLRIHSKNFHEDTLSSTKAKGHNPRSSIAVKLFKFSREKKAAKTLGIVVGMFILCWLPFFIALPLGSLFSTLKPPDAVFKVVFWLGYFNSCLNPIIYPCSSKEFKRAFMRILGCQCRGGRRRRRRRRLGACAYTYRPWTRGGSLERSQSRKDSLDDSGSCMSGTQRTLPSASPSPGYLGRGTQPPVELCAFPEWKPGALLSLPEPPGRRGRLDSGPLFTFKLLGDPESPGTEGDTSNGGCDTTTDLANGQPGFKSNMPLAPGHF
# Sequence of P450 2C9 (P11712 whole entry): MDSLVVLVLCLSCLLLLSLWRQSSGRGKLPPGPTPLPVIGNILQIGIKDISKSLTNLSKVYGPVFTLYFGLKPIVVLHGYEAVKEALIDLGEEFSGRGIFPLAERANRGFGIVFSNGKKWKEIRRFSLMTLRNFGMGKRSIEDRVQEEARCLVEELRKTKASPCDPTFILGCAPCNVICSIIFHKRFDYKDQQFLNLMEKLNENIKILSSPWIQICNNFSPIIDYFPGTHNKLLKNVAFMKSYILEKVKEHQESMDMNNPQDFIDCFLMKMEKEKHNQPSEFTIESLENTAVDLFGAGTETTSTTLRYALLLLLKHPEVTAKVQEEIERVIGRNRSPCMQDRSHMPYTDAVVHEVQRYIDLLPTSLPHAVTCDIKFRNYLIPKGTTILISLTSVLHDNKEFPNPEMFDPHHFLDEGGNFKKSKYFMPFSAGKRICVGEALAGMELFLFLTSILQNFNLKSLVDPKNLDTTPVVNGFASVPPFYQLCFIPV
# Sequence of DAT (Q61327 whole entry): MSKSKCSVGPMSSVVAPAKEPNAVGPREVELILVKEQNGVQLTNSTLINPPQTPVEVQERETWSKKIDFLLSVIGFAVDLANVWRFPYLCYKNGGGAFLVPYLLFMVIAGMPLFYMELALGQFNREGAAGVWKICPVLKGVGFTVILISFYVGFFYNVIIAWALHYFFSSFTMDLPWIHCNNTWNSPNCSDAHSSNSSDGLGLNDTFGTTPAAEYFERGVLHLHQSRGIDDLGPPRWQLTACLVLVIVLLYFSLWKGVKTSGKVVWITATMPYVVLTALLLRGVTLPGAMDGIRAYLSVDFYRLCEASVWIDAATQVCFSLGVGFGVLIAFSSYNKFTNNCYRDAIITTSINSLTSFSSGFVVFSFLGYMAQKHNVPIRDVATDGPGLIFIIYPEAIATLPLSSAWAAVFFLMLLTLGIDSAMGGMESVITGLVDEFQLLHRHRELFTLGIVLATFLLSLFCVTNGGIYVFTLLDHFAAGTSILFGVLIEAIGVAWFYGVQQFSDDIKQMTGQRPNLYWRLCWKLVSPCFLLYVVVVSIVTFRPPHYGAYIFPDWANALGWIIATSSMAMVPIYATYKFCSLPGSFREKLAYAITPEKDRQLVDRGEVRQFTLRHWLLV
# Sequence of Interleukin IL-1 (P13504 20-576): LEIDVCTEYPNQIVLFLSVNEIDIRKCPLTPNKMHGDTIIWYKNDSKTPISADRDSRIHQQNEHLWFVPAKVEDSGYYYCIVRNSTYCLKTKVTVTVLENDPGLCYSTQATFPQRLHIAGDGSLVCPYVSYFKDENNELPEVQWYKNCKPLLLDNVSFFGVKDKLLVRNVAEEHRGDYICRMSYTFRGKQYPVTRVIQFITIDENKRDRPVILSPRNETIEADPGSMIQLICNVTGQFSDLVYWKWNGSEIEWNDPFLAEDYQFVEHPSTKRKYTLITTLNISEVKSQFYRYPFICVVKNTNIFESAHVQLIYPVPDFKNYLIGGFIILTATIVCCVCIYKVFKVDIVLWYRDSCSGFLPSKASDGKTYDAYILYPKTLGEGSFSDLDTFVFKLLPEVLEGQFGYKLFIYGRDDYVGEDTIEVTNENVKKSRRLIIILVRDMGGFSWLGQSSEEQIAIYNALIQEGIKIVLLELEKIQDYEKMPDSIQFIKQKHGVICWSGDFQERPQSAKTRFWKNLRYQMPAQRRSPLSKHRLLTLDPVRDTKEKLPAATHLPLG
# Sequence of hCHT LV-AA (Q9GZV3 whole entry L531A/V532A): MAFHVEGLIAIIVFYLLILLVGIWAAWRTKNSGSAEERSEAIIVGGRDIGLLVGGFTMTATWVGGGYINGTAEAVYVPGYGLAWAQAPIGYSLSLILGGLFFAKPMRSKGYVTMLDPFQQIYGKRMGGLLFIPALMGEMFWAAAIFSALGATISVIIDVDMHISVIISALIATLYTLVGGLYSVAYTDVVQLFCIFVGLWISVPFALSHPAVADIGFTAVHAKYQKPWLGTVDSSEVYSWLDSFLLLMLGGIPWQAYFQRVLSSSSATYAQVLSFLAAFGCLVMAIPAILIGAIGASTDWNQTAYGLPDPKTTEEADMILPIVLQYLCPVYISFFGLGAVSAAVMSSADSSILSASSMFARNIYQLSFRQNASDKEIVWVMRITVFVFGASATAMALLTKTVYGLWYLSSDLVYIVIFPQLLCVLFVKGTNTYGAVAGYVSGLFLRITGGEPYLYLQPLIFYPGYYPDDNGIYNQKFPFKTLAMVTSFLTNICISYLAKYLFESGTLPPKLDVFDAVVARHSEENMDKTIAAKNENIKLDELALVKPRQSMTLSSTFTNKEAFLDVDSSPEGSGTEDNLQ
# Sequence of Prostanoid EP4 (P35408 whole entry): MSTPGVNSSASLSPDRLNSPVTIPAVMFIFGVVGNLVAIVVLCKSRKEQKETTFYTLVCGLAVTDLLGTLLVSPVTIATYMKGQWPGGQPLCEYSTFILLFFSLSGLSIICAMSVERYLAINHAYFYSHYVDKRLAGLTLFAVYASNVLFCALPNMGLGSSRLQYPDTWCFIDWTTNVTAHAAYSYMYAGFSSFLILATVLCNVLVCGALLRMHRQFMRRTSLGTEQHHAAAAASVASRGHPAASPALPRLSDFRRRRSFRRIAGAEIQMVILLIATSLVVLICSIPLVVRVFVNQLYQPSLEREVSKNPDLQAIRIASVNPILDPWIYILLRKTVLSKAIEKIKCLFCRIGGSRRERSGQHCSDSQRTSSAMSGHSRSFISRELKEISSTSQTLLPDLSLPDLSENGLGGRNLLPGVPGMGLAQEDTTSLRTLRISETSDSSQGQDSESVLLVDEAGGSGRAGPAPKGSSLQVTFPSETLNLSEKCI
# Sequence of norepinephrine transporter (NET) (P23975 whole entry): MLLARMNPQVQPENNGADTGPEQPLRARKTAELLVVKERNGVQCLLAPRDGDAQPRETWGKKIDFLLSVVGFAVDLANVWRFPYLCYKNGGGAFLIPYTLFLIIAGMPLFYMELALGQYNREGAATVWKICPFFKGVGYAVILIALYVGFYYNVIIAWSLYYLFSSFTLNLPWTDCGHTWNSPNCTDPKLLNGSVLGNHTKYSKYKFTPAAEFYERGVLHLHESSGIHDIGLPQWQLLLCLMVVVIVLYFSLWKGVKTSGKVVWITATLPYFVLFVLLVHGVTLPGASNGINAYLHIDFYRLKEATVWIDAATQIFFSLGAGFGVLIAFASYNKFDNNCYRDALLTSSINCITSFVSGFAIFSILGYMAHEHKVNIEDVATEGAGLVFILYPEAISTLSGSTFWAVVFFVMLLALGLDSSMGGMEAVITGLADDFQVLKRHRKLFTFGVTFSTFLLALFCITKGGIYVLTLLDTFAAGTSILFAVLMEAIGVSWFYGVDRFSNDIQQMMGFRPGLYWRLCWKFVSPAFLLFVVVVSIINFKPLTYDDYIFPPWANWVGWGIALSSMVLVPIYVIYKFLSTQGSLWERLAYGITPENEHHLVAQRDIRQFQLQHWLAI
# Sequence of Adrenergic β2 (P07550 whole entry): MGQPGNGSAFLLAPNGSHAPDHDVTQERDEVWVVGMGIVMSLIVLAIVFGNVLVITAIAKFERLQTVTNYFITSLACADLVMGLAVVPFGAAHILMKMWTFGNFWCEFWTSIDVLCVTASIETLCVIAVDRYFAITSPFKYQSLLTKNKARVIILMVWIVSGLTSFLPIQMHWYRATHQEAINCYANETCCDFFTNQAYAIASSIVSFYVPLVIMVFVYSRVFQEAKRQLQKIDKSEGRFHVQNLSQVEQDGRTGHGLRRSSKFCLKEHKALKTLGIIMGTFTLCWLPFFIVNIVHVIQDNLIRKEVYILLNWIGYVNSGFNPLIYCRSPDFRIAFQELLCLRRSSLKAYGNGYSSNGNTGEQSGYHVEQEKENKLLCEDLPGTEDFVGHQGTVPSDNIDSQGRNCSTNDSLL
smiles,measurement,setting,value
"COc1ccc(C(=O)NCc2cc(C(C)C)no2)cc1OC1CCN(C)CC1 [ML352, N-((3-isopropylisoxazol-5-yl)methyl)-4-methoxy-3-((1-methylpiperidin-4-yl)oxy)benzamide]",inhibition at 10 µM,Adrenergic α1B,3%
same,inhibition at 10 µM,Interleukin IL-1,-2%
same,inhibition at 10 µM,Adenosine A2A,0%
same,effect on [3H]choline accumulation in nontransfected HEK 293 cells,[1],< 20%
same,inhibition at 10 µM,Adrenergic β2,43%
same,Kp at […],[2],0.2
same,inhibition at 10 µM,Neuropeptide Y Y2,7%
same,solubility,PBS solubility,98.2 ± 1.1 µM
same,% inhibition,"GABAA, Muscimol, Central",9%
same,inhibition at 10 µM,Prostanoid EP4,-7%
same,inhibition at 10 µM,Calcium Channel N-Type,-1%
same,IC50,P450 2C9,> 30 µM
same,inhibitory activity at NET,[3],lack of inhibitory activity
same,inhibition at 10 µM,Muscarinic M2,12%
same,% inhibition,"Glutamate, NMDA, Glycine",4%
same,[3H]HC-3 binding Bmax,hCHT; 200 nM ML352,80.3 ± 3.8%
same,[3H]HC-3 binding Bmax,hCHT; 800 nM ML352,48.9 ± 4.1%
same,mode of inhibition of [3H]HC-3 binding,"hCHT; transfected cell membranes, 200 and 800 nM ML352",noncompetitive inhibition
same,inhibition of DAT,DAT,fails to inhibit
same,inhibition at 10 µM,Dopamine D1,9%
same,inhibition at 10 µM,Sigma σ1,-1%
same,IC50,P450 1A2,> 30 µM
same,inhibition of AChE,AChE,no ability; also recorded: lacks activity; also recorded: no inhibition
same,CLhep,[4],40.3 mL/min/kg
same,inhibition of SERT,SERT,fails to inhibit
same,inhibition at 10 µM,hERG potassium channel,16%
same,inhibition at 10 µM,Adenosine A1,-5%
same,mode of choline uptake inhibition,hCHT LV-AA,noncompetitively inhibits
same,inhibition at 10 µM,[5],5%
same,inhibition at 10 µM,Adrenergic α1D,24%
same,inhibitory activity at SERT,[6],lack of inhibitory activity
same,% inhibition,"Sodium Channel, Site 2",20%
same,% inhibition,Phorbol Ester,5%
same,CLhep,[7],6.9 mL/min/kg
same,% inhibition,"Glutamate, NMDA, Agonism",1%
same,inhibition at 10 µM,Glucocorticoid,-1%

# From publication PMC4367188 (ACS Chemical Neuroscience, 2015)
